Data set [1] can be described thus: Metabolic stability in swine intestinal. To be noted: swine intestinal (jejunum) homogenate, 20 μm, 37 °C, 1 h (Figure 1B). The data set is classed as in vitro ADME.
Data set [2] can be described thus: In vitro plasma stability, mouse plasma. The data set is classed as in vitro ADME. Particulars: prodrug 20 μm, 37 °C.
Data set [3] can be described thus: In vitro plasma stability, human plasma. To be noted: prodrug 20 μm, 37 °C. The data set is classed as in vitro ADME.
Data set [4] in a line: Metabolic stability in swine liver homogenate. To be noted: 20 μm, 37 °C, 1 h (Figure 1A). The data set is classed as in vitro ADME.
Data set [5] has as its system P493B lymphoma cells. The data set can be described thus: Human tumor cell-to-plasma partitioning, P493B cells in human plasma. To be noted: human plasma with P493B cells, 0.25-2 h (Figure 3A). The data set is classed as cell-based. A digest of the protocol: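 P493B lymphoma cells were grown in RPMI 1640 with L-glutamine, 10% FBS and 1% antibiotic/antimycotic at 37 °C and 5% CO2. Pelleted cells were resuspended in human plasma at 10 million cells/mL and preincubated 5 min at 37 °C. Test compound was incubated at 37 °C for 1 h, or for 0.25, 0.5, 1 and 2 h. Plasma and washed pellets were analysed for intact prodrug and DON by LC–MS/MS, with DON dabsyl-derivatised.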

A short description of data set [6]: Negative control incubation without enzymes. The data set is classed as physicochemical. To be noted: no enzyme, pH 6 buffer, 37 °C, 3 h.
Data set [7] in a line: In vitro plasma stability, swine plasma. Particulars: prodrug 20 μm, 37 °C. The data set is classed as in vitro ADME.
Data set [8] can be described thus: Pharmacokinetics in EL4 tumor-bearing CES1-/- mice. The data set is classed as in vivo, C57BL/6 CES1−/− mice. The method, boiled down: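 EL4 cells (1 × 10^6 in PBS) were implanted SC in the flank of male and female C57BL/6 CES1−/− mice (6–8 weeks). At about 400 mm3 tumour volume, a single 3.2 mg/kg SC dose was given in ethanol/Tween 80/saline (5:10:85). Plasma, jejunum and tumour were sampled at set times, n = 3 per time point. Analysis was LC–MS/MS with noncompartmental parameters, mean ± SEM.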

For the molecule `CC(=O)NCCCC[C@H](NC(=O)OCC1c2ccccc2-c2ccccc21)C(=O)N[C@@H](CCC(=O)C=[N+]=[N-])C(=O)OC(C)C` [Compound 3, Isopropyl 2-(2-((((9H-Fluoren-9-yl)methoxy)carbonyl)-amino)-6-acetamidohexanamido)-6-diazo-5-oxohexanoate], in data set [1], the “% remaining at 1 h in swine intestinal homogenate” value is recorded as “instability”.
Turning to `CC(=O)NCCCC[C@H](NC(=O)C12CC3CC(CC(C3)C1)C2)C(=O)N[C@@H](CCC(=O)C=[N+]=[N-])C(=O)OC(C)C` [Compound 6, isopropyl 2-(6-acetamido-2-(adamantane-1-carboxamido)hexanamido)-6-diazo-5-oxohexanoate], in data set [2], the “Plasma Stability (%Remaining at 1 h) Mouse” value is “instability”. Moreover, the “Plasma Stability (%Remaining at 1 h) Human” value in data set [3] was “complete stability”. The “% remaining at 1 h in swine liver homogenate” value in data set [4] was 100%. In addition, in data set [5], the “stability of intact prodrug in human plasma, time course” value is listed as “stable over the 2 h incubation period”. In addition, in data set [6], the “chemical stability in negative control without enzymes” value is “chemically stable”. Also, the “Plasma Stability (%Remaining at 1 h) Swine” value in data set [7] is “complete stability”. Besides, the “intact prodrug measured in tumor” value in data set [8] (EL4 tumor, SC 3.2 mg/kg) was “minimal”. The “DON AUC in tumor after dosing of 6” value in data set [8] (EL4 tumor, SC 3.2 mg/kg (1 mg/kg DON equivalent), AUC0–t) was 5.1 nmol·h/g. Besides, in data set [8] (jejunum, SC 3.2 mg/kg (1 mg/kg DON equivalent), AUC0–t), the “DON AUC in jejunum (GI tissues) after dosing of 6” value came to 0.45 nmol·h/g. For the same molecule, in data set [8] (jejunum, SC 3.2 mg/kg, below the limit of quantification), the “intact prodrug levels in jejunum” value is less than 0.001 nmol/mL.
With `CCCCCCCCCCCCCCCC(=O)N[C@@H](CCCCNC(C)=O)C(=O)N[C@@H](CCC(=O)C=[N+]=[N-])C(=O)OC(C)C` [Compound 4, Isopropyl 2-(6-Acetamido-2-palmitamidohexanamido)-6-diazo-5-oxohexanoate], the “% remaining at 1 h in swine intestinal homogenate” value in data set [1] is “unstable”.
On to `CC(=O)NCCCC[C@H](NC(=O)[C@H](Cc1c[nH]c2ccccc12)NC(=O)C(C)(C)C)C(=O)N[C@@H](CCC(=O)C=[N+]=[N-])C(=O)OC(C)C` [Compound 11, Isopropyl 2-(2-(3-(1H-Indol-3-yl)-2-pivalamidopropanamido)-6-acetamidohexanamido)-6-diazo-5-oxohexanoate], for which the “% remaining at 1 h in swine intestinal homogenate” value in data set [1] is recorded as “instability”.
In the case of `CC(=O)NCCCC[C@H](NC(=O)[C@@H]1Cc2ccccc2CN1)C(=O)N[C@@H](CCC(=O)C=[N+]=[N-])C(=O)OC(C)C` [Compound 12, Isopropyl 2-(6-Acetamido-2-(1,2,3,4-tetrahydroisoquinoline-3-carboxamido)hexanamido)-6-diazo-5-oxohexanoate], in data set [1], the “% remaining at 1 h in swine intestinal homogenate” value is reported as “instability”.
Regarding `CC(=O)NCCCC[C@H](NC(=O)[C@@H](N)Cc1c[nH]c2ccccc12)C(=O)N[C@@H](CCC(=O)C=[N+]=[N-])C(=O)OC(C)C` [Compound 9, Isopropyl 2-(6-Acetamido-2-(2-amino-3-(1H-indol-3-yl)-propanamido)hexanamido)-6-diazo-5-oxohexanoate], the “% remaining at 1 h in swine intestinal homogenate” value in data set [1] is recorded as “instability”. Further, the “Plasma Stability (%Remaining at 1 h) Human” value in data set [3] is on record as “unstable”. In data set [7], the “Plasma Stability (%Remaining at 1 h) Swine” value is “unstable”.
